ChEMBL document CHEMBL1138297, “Design, synthesis, and multivariate quantitative structure-activity relationship of salicylanilides--potent inhibitors of type III secretion in Yersinia” (J Med Chem, 2007)

Assays:
[1] = system: Yersinia pseudotuberculosis; assay: Effect on T3S in Yersinia pseudotuberculosis 3 pIB29 assessed as inhibition of light emission at 5 uM by luciferase reporter gene assay
How it was run: (§1)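 YPIII pIB29 (yopE-luxAB) reporter strain grown overnight at ambient temperature in BHI with 5 mM EGTA and 20 mM MgCl2 to deplete calcium. Culture adjusted to OD600 0.15-0.25 and added to compounds in DMSO (final ≤1%). Incubated 1 h at ambient temperature with shaking, then 2 h at 37 °C. Decanal substrate added and luminescence read at once. Triplicates; repeated on ≥2 occasions.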

[2] = system: Yersinia pseudotuberculosis; assay: Effect on T3S in Yersinia pseudotuberculosis 3 pIB29 assessed as inhibition of light emission at 50 uM by luciferase reporter gene assay; how it was run: as §1
[3] = system: Yersinia pseudotuberculosis; assay: Effect on T3S in Yersinia pseudotuberculosis 3 pIB29 assessed as inhibition of light emission at 2 uM by luciferase reporter gene assay; how it was run: as §1
[4] = system: Yersinia pseudotuberculosis; assay: Effect on T3S in Yersinia pseudotuberculosis 3 pIB29 assessed as inhibition of light emission at 20 uM by luciferase reporter gene assay; how it was run: as §1
[5] = system: Yersinia pseudotuberculosis; assay: Effect on T3S in Yersinia pseudotuberculosis 3 pIB29 assessed as inhibition of light emission at 100 uM by luciferase reporter gene assay; how it was run: as §1
[6] = system: Yersinia pseudotuberculosis; assay: Effect on T3S in Yersinia pseudotuberculosis 3 pIB29 assessed as inhibition of light emission at 1 uM by luciferase reporter gene assay; how it was run: as §1
[7] = system: Yersinia pseudotuberculosis; assay: Effect on T3S in Yersinia pseudotuberculosis 3 pIB29 assessed as inhibition of light emission at 0.5 uM by luciferase reporter gene assay; how it was run: as §1
[8] = system: Yersinia pseudotuberculosis; assay: Effect on T3S in Yersinia pseudotuberculosis 3 pIB29 assessed as inhibition of light emission at 10 uM by luciferase reporter gene assay; how it was run: as §1

Row | SMILES | inhibition [1] [%] | inhibition [2] [%] | inhibition [3] [%] | inhibition [4] [%] | inhibition [5] [%] | inhibition [6] [%] | inhibition [7] [%] | inhibition [8] [%]
1 | CC(=O)Oc1ccc(I)cc1C(=O)Nc1ccc(Br)cc1 | 100 | 100 | 94 | 100 | 100 | 71 | 54 | 98
2 | CC(=O)Oc1c(I)cc(I)cc1C(=O)Nc1cc(Cl)ccc1F | 9 | 89 | 1 | 58 | 95 | 1 | 6 | 34
3 | O=C(Nc1ccc(SC(F)(F)F)cc1)c1cc(I)cc(I)c1O | 75 | 100 | 39 | 100 | 100 | 17 | 19 | 83
4 | O=C(Nc1ccc(Cl)cc1)c1cc(I)cc(I)c1O | 95 | 100 | 60 | 100 | 99 | 47 | 15 | 100
5 | CC(=O)Oc1ccc(I)cc1C(=O)Nc1ccc(Cl)cc1 | 99 | 100 | 92 | 100 | 100 | 73 | 58 | 99
6 | CC(=O)Oc1ccc(I)cc1C(=O)Nc1ccc(SC(F)(F)F)cc1 | 56 | 99 | 80 | 74 | 100 | 52 | 17 | 58
7 | O=C(Nc1ccc(SC(F)(F)F)cc1)c1c(O)c(Cl)cc(Cl)c1Cl | 54 | 100 | 18 | 68 | 100 | 4 | 11 | 58
8 | O=C(Nc1ccc(Br)cc1)c1cccc(Cl)c1O | 12 | 96 | 12 | 62 | 100 | 6 | 5 | 24
9 | CC(=O)Oc1c(I)cc(I)cc1C(=O)Nc1ccc(Cl)cc1 | 54 | 99 | 17 | 98 | 99 | 7 | 3 | 76
10 | Cc1cc(NC(=O)c2cc(Cl)ccc2O)ccc1Cl | 85 | 56 | 62 | 85 | 75 | 50 | 15 | 61
11 | CC(=O)Oc1c(I)cc(I)cc1C(=O)Nc1ccc(SC(F)(F)F)cc1 | 60 | 71 | 19 | 71 | 75 | 11 | 11 | 72
